This note sets out measurements from ChEMBL document CHEMBL1148491, “Synthesis and pharmacological characterization of nicotinic acetylcholine receptor properties of (+)- and (-)-pyrido-[3,4-b]homotropanes” (J Med Chem, 2006).

The species entered for assay [1] is Mus musculus. Kind of assay: Hypothermia in mouse. The class given is functional. In a few lines: (§1)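 Rectal temperature in mice measured by thermistor probe inserted 24 mm, read just before and at several times after sc injection (saline vehicle). Readout is the before-after difference for each mouse; ambient temperature 21-24 °C.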
The species entered for assay [2] is Mus musculus. Briefly: Antagonist effect on nicotine-induced antinociceptive activity in mouse by hot plate assay. The class given is functional.
Assay [3] concerns Mus musculus. Kind of assay: Antinociceptive activity in mouse by tail flick assay at 10 mg/kg. The class given is functional. In a few lines: (§2)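 Mouse tail-flick: tail exposed to a heat lamp and flick latency recorded. A control latency (2-4 s) was taken before treatment and a test latency after drug. Response given as %MPE = (test - control)/(maximum - control) × 100. ED50 with 95% confidence limits from unweighted least-squares linear regression.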

The subject of assay [4] is Rattus norvegicus. Briefly: Antagonist activity on nicotine discrimination in rat at 3 mg/kg by lever press assay. The class given is functional. The arrangement: scale not given: the % may be the effect or the level left. In a few lines:
(§3)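 Pretreatment with the test dose sc was followed 10 min later by 0.4 mg/kg (-)-nicotine, then a 15-min test session. Readouts: % nicotine-lever responding and response rate.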

Assay [5] addresses Neuronal acetylcholine receptor; alpha4/beta2 (Rattus norvegicus, UniProt P09483+P12390). Briefly: Displacement of [3H]epibatidine from alpha-4-beta-2 nACHR in rat cerebral cortex. The class given is tissue-based.
For assay [6], the species on record is Mus musculus. Kind of assay: Spontaneous activity in mouse. The class given is functional. In a few lines:
(§4)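 Mice placed in individual photocell activity cages 5 min after sc injection (0.9% saline vehicle). Photocell beam interruptions were counted over the next 10 min.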

The subject of assay [7] is Mus musculus. Kind of assay: Antinociceptive activity in mouse by hot plate assay at 10 mg/kg, sc after 5 mins. The class given is functional. The settings on record: route subcutaneous. In a few lines: (§5)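 Mouse hot-plate at 55.0 °C in a 10-cm glass cylinder. Two control latencies were taken ≥10 min apart (normal 8-12 s), scored by jumping or paw licking. Mice were tested 5 min after sc injection. Response given as %MPE = (test - control)/(maximum - control) × 100.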

In assay [8] the test system is Rattus norvegicus. Briefly: Agonist activity on nicotine discrimination in rat at 3 mg/kg by lever press assay. The class given is functional. The method, boiled down: (§6)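 Substitution tests were 15-min sessions starting 10 min after sc injection, with either lever reinforced. A rat was tested only if it made ≥80% injection-appropriate responses on the prior training day. Readouts: % nicotine-lever responding and response rate.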

The species named for assay [9] is Mus musculus. Kind of assay: Antagonist effect against nicotine-induced antinociceptive activity in mouse by tail flick assay. The class given is functional.
For assay [10], the system named is Mus musculus. Briefly: Antagonist effect on nicotine-induced antinociceptive activity in mouse by hot plate assay at […]. The class given is functional. Also noted: scale not given: the % may be the effect or the level left.
The subject of assay [11] is Mus musculus. Briefly: Antinociceptive activity in mouse by hot plate assay at 1 mg/kg, sc after 5 mins. The class given is functional. The conditions noted are these: route subcutaneous. In a few lines: as §5
Assay [12] concerns Rattus norvegicus. Kind of assay: Antagonist activity on nicotine discrimination in rat at 0.3 mg/kg by lever press assay. The class given is functional. The arrangement: scale not given: the % may be the effect or the level left. The method, boiled down:
as §3

Assay [13] concerns Mus musculus. Kind of assay: Antinociceptive activity in mouse by tail flick assay at 1 mg/kg. The class given is functional. In a few lines:
as §2

Assay [14] deals with Rattus norvegicus. Kind of assay: Agonist activity on nicotine discrimination in rat at 0.56 mg/kg by lever press assay. The class given is functional. In a few lines:
as §6

In assay [15] the target is T1, Neuronal acetylcholine receptor; alpha4/beta2 (Homo sapiens, UniProt P17787+P43681). Kind of assay: Intrinsic activity at human alpha-4-beta-2 nACHR in SH-EP1 cells relative to ACh. The class given is functional, cell-based.
For assay [16], the system named is Mus musculus. Briefly: Antagonist effect on nicotine-induced antinociceptive activity in mouse by tail flick assay at […]. The class given is functional. Also noted: scale not given: the % may be the effect or the level left.
Assay [17] has as its system Mus musculus. Briefly: Antagonist effect on nicotine-induced hypothermia in mouse at […]. Also noted: scale not given: the % may be the effect or the level left. The class given is functional.
Assay [18] addresses T1, Neuronal acetylcholine receptor; alpha4/beta2. Kind of assay: Antagonist activity at human alpha-4-beta-2 nACHR in SH-EP1 cells by patch-clamp assay at 10 uM. The arrangement: scale not given: the % may be the effect or the level left. The class given is functional, cell-based.
Assay [19] deals with Neuronal acetylcholine receptor subunit alpha-7 (Homo sapiens) (UniProt P36544). Briefly: Displacement of [125I]iodoMLA from alpha-7 nACHR at 10 uM. The conditions noted are these: Rattus norvegicus.
Assay [20] concerns the target T2, Neuronal acetylcholine receptor; alpha3/beta4 (Rattus norvegicus) (UniProt P04757+P12392). Briefly: Antagonist activity at rat alpha-3-beta-4 nACHR in HEK293 cells by patch-clamp assay at 10 uM. The class given is functional, cell-based. Also noted: scale not given: the % may be the effect or the level left.
The target in assay [21] is T1, Neuronal acetylcholine receptor; alpha4/beta2. Briefly: Activity at human alpha-4-beta-2 nACHR assessed as inhibition of ACh-induced current in SH-EP1 cells at 40 uM. The class given is functional, cell-based. Also noted: scale not given: the % may be the effect or the level left.
Assay [22] shares this target. Kind of assay: Agonist activity at human alpha-4-beta-2 nACHR in SH-EP1 cells by patch-clamp assay at 10 uM. The class given is functional, cell-based.
Assay [23] deals with Mus musculus. Kind of assay: Antinociceptive activity in mouse by tail flick assay at 10 ug administered intrathecally. The class given is functional, organism-based. In a few lines:
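Tail-flick latency to a heat lamp in mice after intrathecal injection of 10 µg/mouse.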

Assay [24] deals with T2, Neuronal acetylcholine receptor; alpha3/beta4 (Rattus norvegicus). Kind of assay: Agonist activity at rat alpha3beta4 nACHR in HEK293 cells by patch-clamp assay at 10 uM. The class given is functional, cell-based.
In assay [25] the test system is Mus musculus. Kind of assay: Spontaneous activity in mouse at 5 mg/kg. The class given is functional. The method, boiled down:
as §4

Assay [26] concerns Mus musculus. Kind of assay: Hypothermia in mouse at 5 mg/kg. The class given is functional, organism-based. The arrangement: dose 5 mg/kg. In a few lines:
as §1

The species entered for assay [27] is Mus musculus. Kind of assay: Antinociceptive activity in mouse by tail flick assay.
The subject of assay [28] is Mus musculus. Kind of assay: Antinociceptive activity in sc dosed mouse by hot plate assay after 5 mins.

pEC50, pKi: −log10 of the molar value. Activity calls are given as the source filed them. The rule behind the calls is not given here.

Chain of Neuronal acetylcholine receptor; alpha4/beta2 (Rattus norvegicus, UniProt P09483+P12390) (P09483 whole entry): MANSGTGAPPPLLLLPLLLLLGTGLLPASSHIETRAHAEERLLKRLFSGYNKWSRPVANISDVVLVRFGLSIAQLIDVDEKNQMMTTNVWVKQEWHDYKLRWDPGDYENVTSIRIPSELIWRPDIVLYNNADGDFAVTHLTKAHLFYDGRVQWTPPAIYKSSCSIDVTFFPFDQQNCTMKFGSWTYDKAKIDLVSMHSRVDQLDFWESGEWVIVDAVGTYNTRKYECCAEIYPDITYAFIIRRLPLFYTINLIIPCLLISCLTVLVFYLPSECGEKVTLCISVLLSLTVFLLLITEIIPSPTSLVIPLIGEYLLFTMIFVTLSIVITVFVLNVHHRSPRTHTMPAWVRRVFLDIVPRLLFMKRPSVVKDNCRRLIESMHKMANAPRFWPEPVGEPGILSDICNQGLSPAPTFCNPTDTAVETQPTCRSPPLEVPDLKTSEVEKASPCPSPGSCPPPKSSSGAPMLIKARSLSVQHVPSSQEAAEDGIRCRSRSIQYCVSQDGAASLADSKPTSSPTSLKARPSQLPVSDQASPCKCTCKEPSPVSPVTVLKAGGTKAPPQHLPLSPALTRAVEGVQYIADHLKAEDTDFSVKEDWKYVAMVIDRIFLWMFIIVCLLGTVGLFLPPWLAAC
Chain of Neuronal acetylcholine receptor; alpha4/beta2 (Rattus norvegicus, UniProt P09483+P12390) (P12390 whole entry): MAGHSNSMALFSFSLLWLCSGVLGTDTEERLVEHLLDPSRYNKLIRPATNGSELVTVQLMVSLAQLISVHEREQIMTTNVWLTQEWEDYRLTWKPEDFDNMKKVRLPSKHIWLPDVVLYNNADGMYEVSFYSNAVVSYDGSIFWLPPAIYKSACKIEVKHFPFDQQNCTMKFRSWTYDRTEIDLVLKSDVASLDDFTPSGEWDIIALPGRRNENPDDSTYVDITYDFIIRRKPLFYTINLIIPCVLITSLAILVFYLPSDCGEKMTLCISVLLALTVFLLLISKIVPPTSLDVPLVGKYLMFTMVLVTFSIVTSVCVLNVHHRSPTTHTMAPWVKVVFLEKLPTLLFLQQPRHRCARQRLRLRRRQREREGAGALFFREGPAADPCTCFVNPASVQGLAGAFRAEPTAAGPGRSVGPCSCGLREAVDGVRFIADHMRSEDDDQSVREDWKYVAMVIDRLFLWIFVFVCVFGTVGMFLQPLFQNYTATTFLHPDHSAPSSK
Chain of Neuronal acetylcholine receptor subunit alpha-7 (Homo sapiens) (P36544 whole entry): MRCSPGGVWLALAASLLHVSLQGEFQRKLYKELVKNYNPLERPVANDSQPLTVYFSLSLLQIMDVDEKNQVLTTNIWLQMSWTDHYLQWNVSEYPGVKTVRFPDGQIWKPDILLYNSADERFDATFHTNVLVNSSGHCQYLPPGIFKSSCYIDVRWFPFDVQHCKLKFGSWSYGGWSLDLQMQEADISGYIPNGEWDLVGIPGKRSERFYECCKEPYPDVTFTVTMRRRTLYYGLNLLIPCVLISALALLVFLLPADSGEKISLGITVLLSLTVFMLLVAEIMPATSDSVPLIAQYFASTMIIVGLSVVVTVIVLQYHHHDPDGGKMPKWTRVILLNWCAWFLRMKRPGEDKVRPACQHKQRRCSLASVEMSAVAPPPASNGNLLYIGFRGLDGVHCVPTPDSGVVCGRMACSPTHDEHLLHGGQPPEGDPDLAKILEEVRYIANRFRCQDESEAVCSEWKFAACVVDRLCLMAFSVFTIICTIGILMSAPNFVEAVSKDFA
T1 sequence (P17787 whole entry): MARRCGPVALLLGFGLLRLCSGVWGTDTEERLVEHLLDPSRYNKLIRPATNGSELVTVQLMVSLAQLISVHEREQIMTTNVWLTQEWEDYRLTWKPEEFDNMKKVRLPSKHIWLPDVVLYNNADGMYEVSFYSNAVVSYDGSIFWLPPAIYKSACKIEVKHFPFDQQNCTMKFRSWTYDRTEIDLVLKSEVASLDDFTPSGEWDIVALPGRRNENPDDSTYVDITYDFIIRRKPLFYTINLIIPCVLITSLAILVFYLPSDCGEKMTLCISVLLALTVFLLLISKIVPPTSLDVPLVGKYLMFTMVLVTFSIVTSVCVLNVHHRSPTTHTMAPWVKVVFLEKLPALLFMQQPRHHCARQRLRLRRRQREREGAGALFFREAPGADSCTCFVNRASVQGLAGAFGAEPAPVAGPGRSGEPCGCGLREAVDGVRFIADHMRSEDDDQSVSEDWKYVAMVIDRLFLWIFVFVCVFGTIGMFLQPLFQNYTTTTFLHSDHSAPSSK
T1 sequence (P43681 whole entry): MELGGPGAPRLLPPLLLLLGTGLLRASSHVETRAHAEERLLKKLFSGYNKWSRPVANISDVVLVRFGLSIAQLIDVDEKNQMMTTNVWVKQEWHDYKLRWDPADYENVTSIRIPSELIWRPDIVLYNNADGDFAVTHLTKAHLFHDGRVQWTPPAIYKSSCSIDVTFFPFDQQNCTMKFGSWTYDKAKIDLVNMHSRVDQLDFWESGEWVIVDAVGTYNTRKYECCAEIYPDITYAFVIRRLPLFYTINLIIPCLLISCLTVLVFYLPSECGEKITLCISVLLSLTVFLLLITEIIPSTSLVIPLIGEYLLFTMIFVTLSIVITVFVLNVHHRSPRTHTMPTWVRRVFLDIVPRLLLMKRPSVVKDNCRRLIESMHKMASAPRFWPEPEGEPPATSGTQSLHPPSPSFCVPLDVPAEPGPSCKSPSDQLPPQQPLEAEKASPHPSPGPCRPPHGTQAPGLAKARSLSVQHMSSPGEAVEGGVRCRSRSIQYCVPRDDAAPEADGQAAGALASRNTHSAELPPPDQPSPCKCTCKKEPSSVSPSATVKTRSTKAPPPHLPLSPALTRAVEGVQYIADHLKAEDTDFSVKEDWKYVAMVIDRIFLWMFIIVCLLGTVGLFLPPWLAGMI

Consider `c1cc2c(cn1)C1CCC(CC2)N1` (racemic), for which the ED50 in the assay listed under Mus musculus [1] (Mus musculus, read-out: ED50) was found to be 1600 µg/kg; in the assay listed under Mus musculus [6] (Mus musculus, read-out: ED50), 2600 µg/kg. Further, the AD50 in the assay listed under Mus musculus [2] came to 1000 µg/kg; in the assay listed under Mus musculus [9] it was 5 µg/kg. Moreover, the Activity with Mus musculus [3] was 12%; in the assay on Rattus norvegicus [4], 84%; with Mus musculus [7], 2%; in the assay with Rattus norvegicus [8], 17%. The pKi in assay [5] was 8.21.
With `c1cc2c(cn1)C1CCC(CC2)N1` (single isomer, unassigned; (+)) [listing 1 of 2 here], the Activity in the assay on Mus musculus [10] is 5%; in the assay with Mus musculus [11], 8%; in the assay with Rattus norvegicus [12], 96%; in the assay on Mus musculus [13] it was 8%; in the assay on Rattus norvegicus [14], 44.5%; with Mus musculus [16], 0%. In the assay on Mus musculus [17], this compound yielded an Activity of 0%. The ED50 is 2900 µg/kg in the assay listed under Mus musculus [1] and 2000 µg/kg in the assay filed under Mus musculus [6]. For the same compound, the pKi in [5] was 8.89. Moreover, the pEC50 in assay [15] was 5.26.
For `c1cc2c(cn1)C1CCC(CC2)N1` (single isomer, unassigned; (+)) [listing 2 of 2 here], the Activity stood at 117% in [18]; 101% in [20]; 17% in assay [15]; 10% in [21]; 28% in assay [22]; 13% in assay [24]. Further, the inhibition in assay [19] was under 50%. The result in the assay on Mus musculus [23] was inactive.
Consider `c1cc2c(cn1)C1CCC(CC2)N1` (single isomer, unassigned; (-)) [listing 1 of 2 here], for which the AD50 in the assay filed under Mus musculus [2] is 0.8 µg/kg; in the assay listed under Mus musculus [9], 0.07 µg/kg. For the same compound, the Activity in the assay with Mus musculus [11] came to 2%; in the assay with Mus musculus [13], 2%; with Mus musculus [25], 10%; in the assay with Rattus norvegicus [8], 23.8%. The compound also had a pKi in [5] of 6.46.
Take `c1cc2c(cn1)C1CCC(CC2)N1` (single isomer, unassigned; (-)) [listing 2 of 2 here]: the Activity in [18] was 89%; in assay [20] it was 93%; in [22], 0%; in [24], 0.9%. Besides, the inhibition in assay [19] came to 50%. Besides, in the assay on Mus musculus [26], the outcome was Active. In addition, the result in the assay on Mus musculus [23] was inactive.
Consider `Clc1ccc([C@@H]2C[C@H]3CC[C@@H]2N3)cn1` [(+)-EPIBATIDINE], for which the ED50 in the assay filed under Mus musculus [1] (Mus musculus, read-out: ED50) was found to be 4 µg/kg; in the assay listed under Mus musculus [27], 0.6 µg/kg; in the assay on Mus musculus [28], 4 µg/kg; in the assay filed under Mus musculus [6] (Mus musculus, read-out: ED50), 1 µg/kg.
Regarding `Clc1ccc([C@H]2C[C@@H]3CC[C@H]2N3)cn1` [(-)-EPIBATIDINE], the ED50 in the assay filed under Mus musculus [1] (Mus musculus, read-out: ED50) was 4 µg/kg; in the assay listed under Mus musculus [27] it was 6 µg/kg; in the assay with Mus musculus [28], 4 µg/kg; in the assay filed under Mus musculus [6] (Mus musculus, read-out: ED50), 1 µg/kg.
As for `CN1CCC[C@H]1c1cccnc1` [NICOTINE], the ED50 was found to be 1000 µg/kg in the assay listed under Mus musculus [1] (Mus musculus, read-out: ED50); 1300 µg/kg in the assay listed under Mus musculus [27]; 650 µg/kg in the assay on Mus musculus [28]; 500 µg/kg in the assay filed under Mus musculus [6] (Mus musculus, read-out: ED50).
In the same order, the values of `CN1CCC[C@@H]1c1cccnc1` [R-NICOTINE] are 7600 µg/kg, 8000 µg/kg, 3900 µg/kg and 2900 µg/kg.
